Activity calls are given as the source filed them. The rule behind the calls is not given here.
Legend:
[1] = system: Leishmania donovani; experiment: Antimicrobial activity against SSG-resistant Leishmania donovani 39 amastigote infected in mouse peritoneal macrophages assessed as inhibition of parasite growth at 5 uM after 3 days by Giemsa staining method; type: functional, organism-based
Procedure, shortened: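 Coverslip-grown peritoneal macrophages were infected 24 h at 37 °C with late-log Ld39 promastigotes (20:1), washed, then exposed to 5 μM compound for 3 days at 37 °C, with a DMSO solvent control. Giemsa staining was scored as percentage of macrophages infected and amastigotes per 100 macrophages.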

[2] = system: Leishmania donovani; experiment: Antimicrobial activity against pentamidine-resistant Leishmania donovani AG83PentR50 promastigote assessed as inhibition of parasite growth after 72 hrs by MTS assay; type: functional, organism-based; settings: AG83PentR50, 72 h
Procedure, shortened: (§1)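 Promastigotes were grown in Schneider's medium pH 6.9 with 10% heat-inactivated FBS at 27 °C, seeded at 1 × 10^5 per well, and exposed to serial concentrations for 72 h at 27 °C. Compounds were in DMSO (≤1% final) or water. MTS:PMS (20:1) was added for 4 h, then OD490 was read. Survival was % of untreated control; IC50 = concentration halving OD; N = 1−4.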

[3] = Therapeutic index, ratio of IC50 for mouse Peritoneal macrophages to IC50 for SSG-resistant Leishmania donovani 39 promastigote; settings: read-out: Ratio IC50
Procedure, shortened: (§2)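 Index is PEM cytotoxicity IC50 over promastigote IC50. For PEM, cells were seeded at 2 × 10^4 per well in supplemented DMEM, given graded doses for 72 h at 37 °C, 5% CO2, and read by MTS survival.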

[4] = system: Leishmania donovani; experiment: Antimicrobial activity against SSG-resistant Leishmania donovani 39 promastigote assessed as inhibition of parasite growth after 72 hrs by MTS assay; type: functional, organism-based; settings: Leishmania donovani, 39, 72 h; procedure, shortened: as §1
[5] = Therapeutic index, ratio of IC50 for mouse PEM cells to IC50 for wild-type Leishmania donovani AG83 promastigote; type: cell-based; settings: read-out: Ratio IC50; procedure, shortened: as §2
[6] = Cytotoxicity against mouse Peritoneal macrophages cells after 72 hrs by MTS assay; type: cell-based; settings: Peritoneal macrophage cell
Procedure, shortened: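 Primary mouse peritoneal elicited macrophages were seeded at 2 × 10^4 cells per well in DMEM with 10% heat-inactivated FBS. They were exposed to graded doses for 72 h at 37 °C in 5% CO2. Survival was read by MTS/PMS tetrazolium reduction (OD 490 nm) relative to untreated control. The IC50 was the concentration halving OD. Results are mean ± SEM of 1–4 independent experiments.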

[7] = Therapeutic index, ratio of IC50 for mouse Peritoneal macrophages to IC50 for pentamidine-resistant Leishmania donovani AG83PentR50 promastigote; settings: read-out: Ratio IC50; procedure, shortened: as §2
[8] = system: Leishmania donovani; experiment: Antimicrobial activity against wild-type Leishmania donovani AG83 promastigote assessed as inhibition of parasite growth after 72 hrs by MTS assay; type: functional, organism-based; settings: AG83, 72 h
Procedure, shortened: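 Promastigotes were grown in Schneider's medium pH 6.9 with 10% heat-inactivated FBS at 27 °C, seeded at 1 × 10^5 per well, and exposed to serial concentrations for 72 h at 27 °C. Compounds were in DMSO (≤1% final) or water. MTS:PMS (20:1) was added for 4 h, then OD490 was read.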

[9] = system: Leishmania donovani; experiment: Antimicrobial activity against SSG-resistant Leishmania donovani 39 amastigote infected in mouse peritoneal macrophages assessed as inhibition of parasite growth after 72 hrs by Giemsa staining method; type: functional, organism-based; settings: Leishmania donovani, 39, 72 h
Procedure, shortened: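 Mouse peritoneal elicited macrophages were seeded on coverslips at 1 × 10^5 cells per well in DMEM with 10% heat-inactivated FBS and left to attach overnight. They were infected overnight with late-log Ld39 promastigotes (parasite:macrophage 20:1) at 37 °C, 5% CO2, then washed. Compounds were applied for 72 h at 37 °C. Giemsa-stained amastigotes per 100 macrophages gave IC50; N = 1−3.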

[10] = system: Leishmania donovani; experiment: Ratio of isoginkgetin IC50 to compound IC50 for axenically grown Leishmania donovani amastigotes; type: functional
[11] = system: RAW264.7; experiment: Cytotoxicity against mouse RAW264.7 cells after 72 hrs by MTS assay; type: cell-based; settings: RAW264.7, 72 h
Procedure, shortened: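 RAW 264.7 murine macrophage line was plated at 1 × 10^4 cells per well in supplemented DMEM. Cells received a graded compound series for 72 h at 37 °C, 5% CO2, with a maximum of 1% DMSO. Viability was measured by MTS with PMS coupling at OD 490 nm, as percent of untreated control. The IC50 was the concentration reducing OD by half, given as mean ± SEM, N = 1–4.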

[12] = Therapeutic index, ratio of IC50 for mouse Peritoneal macrophages to IC50 for SSG-resistant Leishmania donovani 39 amastigote infected in mouse peritoneal macrophages; settings: read-out: Ratio IC50

O=c1cc(-c2ccc(OCCOCCN(CCOCCOc3ccc(-c4cc(=O)c5ccccc5o4)cc3)Cc3ccncc3)cc2)oc2ccccc12
inhibition [1]: Active
IC50 [2]: 0.13 µM
selectivity ratio [3]: > 419
IC50 [4]: 0.21 µM
selectivity ratio [5]: > 440
IC50 [6]: > 88 µM
selectivity ratio [7]: > 677
IC50 [8]: 0.2 µM
IC50 [9]: 0.63 µM
Ratio IC50 [10]: 3
IC50 [11]: > 100 µM
selectivity ratio [12]: > 140
